Laboratory results published in ChEMBL document CHEMBL4811229, “Leveraging Peptaibol Biosynthetic Promiscuity for Next-Generation Antiplasmodial Therapeutics” (J Nat Prod, 2021).
Where a SMILES comes first, the peptide text is derived from it. [ ]: non-standard residue; d: D form. The star is where a group is joined. X1 = CC(C)C[C@@H](C[N+]1=C2CCCN2CCC1)N*; Leu(ol) = CC(C)C[C@H](N)CO; dIva = CC[C@@](C)(N)C(=O)O; Pip = O=C(O)[C@@H]1CCCCN1; Iva = CC[C@](C)(N)C(=O)O; Aib = CC(C)(N)C(=O)O; βAla = NCCC(=O)O

How the values were obtained:
Plasmodium falciparum = assay: Antiplasmodial activity against multidrug-resistant Plasmodium falciparum Dd2 infected in human A-positive erythrocytes assessed as reduction in parasitemia incubated for 72 hrs by fluorescence-based SYBR-Green-1 assay; format: functional, organism-based; details: Dd2, Erythrocyte
HepG2 = assay: Cytotoxicity against human HepG2 cells assessed as decrease in cell viability measured after 48 hrs by MTS assay; format: cell-based; details: HepG2, 48 h
Summary of the method: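 After 48 h at 37 °C and 5% CO2, MTS was added for 4 h and absorbance read at 490 nm. Values were normalized to Triton X-100-lysed wells (0% growth) and untreated wells. EC50 is the mean of triplicate experiments.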

[1] = Selectivity index, ratio of EC50 for human HepG2 cells to EC50 for antiplasmodial activity against multidrug-resistant Plasmodium falciparum Dd2 infected in human A-positive erythrocytes; format: toxicity, cell-based; details: read-out: Ratio EC50

Structure (SMILES) | EC50 (Plasmodium falciparum) [nM] | EC50 (HepG2) [nM] | selectivity ratio [1]
CC[C@H](C)[C@H](NC(=O)[C@H](CO)NC(=O)[C@@H]1CCCN1C(=O)C(C)(C)NC(=O)[C@H](CC(C)C)NC(=O)[C@H](CC(N)=O)NC(=O)C(C)(C)NC(C)=O)C(=O)NC(C)(C)C(=O)N1CCC[C@H]1C(=O)NC(C)(C)C(=O)N[C@@H](CC(C)C)C(=O)N[C@](C)(CC)C(=O)N1CCC[C@H]1C(=O)N[C@H](CO)CC(C)C | 520 | > 25000 | > 48
CC[C@H](C)[C@H](NC(=O)[C@H](CC(C)C)NC(=O)[C@H](CC(N)=O)NC(=O)C(C)(C)NC(C)=O)C(=O)NC(C)(C)C(=O)N1CCC[C@H]1C(=O)N[C@](C)(CC)C(=O)N[C@@H](CC(C)C)C(=O)NC(C)(C)C(=O)N1CCC[C@H]1C(=O)N[C@H](CO)CC(C)C (HELM PEPTIDE1{[ac].[Aib].N.L.I.[Aib].P.[CC[C@@](C)(N[*:1])C(=O)[*:2]].L.[Aib].P.[CC(C)C[C@@H](CO)N[*:1]]}$$$$V2.0) | 720 | > 25000 | > 35
CCCCCCCC(=O)NC(C)(C)C(=O)NCC(=O)N[C@@H](CC(C)C)C(=O)NC(C)(C)C(=O)NCC(=O)NCC(=O)N[C@H](C(=O)NC(C)(C)C(=O)NCC(=O)N[C@@H](CC(C)C)C(=O)N[C@H](CO)CC(C)C)C(C)C (HELM PEPTIDE1{[CCCCCCCC(=O)[*:2]].[Aib].G.L.[Aib].G.G.V.[Aib].G.L.[CC(C)C[C@@H](CO)N[*:1]]}$$$$V2.0) |  |  | > 28
CC[C@](C)(NC(=O)[C@H](CC(C)C)NC(=O)[C@H](C)NC(=O)C(C)(C)NC(=O)[C@@H]1CCCCN1C(=O)C(C)(C)NC(=O)C(C)(C)NC(=O)CNC(=O)CCNC(=O)[C@H](CC(C)C)NC(=O)C(C)(C)NC(=O)C(C)(C)NC(=O)[C@@H]1CCCCN1C(=O)C(C)(C)NC(=O)[C@@H]1CCCCN1C(C)=O)C(=O)N[C@@H](CC(C)C)C[N+]1=C2CCCN2CCC1 (Ac-[Pip][Aib][Pip][Aib][Aib]L[βAla]G[Aib][Aib][Pip][Aib]AL[Iva]-X1) | 390 | > 25000 | > 64
CC(=O)NC(C)(C)C(=O)N[C@@H](C)C(=O)N[C@@H](C)C(=O)N[C@@H](C)C(=O)NC(C)(C)C(=O)NC(C)(C)C(=O)N[C@@H](CCC(N)=O)C(=O)NC(C)(C)C(=O)N[C@@H](CC(C)C)C(=O)NC(C)(C)C(=O)NCC(=O)N[C@@H](CC(C)C)C(=O)NC(C)(C)C(=O)N1CCC[C@H]1C(=O)N[C@H](C(=O)NC(C)(C)C(=O)NC(C)(C)C(=O)N[C@@H](CCC(N)=O)C(=O)N[C@@H](CCC(N)=O)C(=O)N[C@H](CO)Cc1ccccc1)C(C)C (HELM PEPTIDE1{[ac].[Aib].A.A.A.[Aib].[Aib].Q.[Aib].L.[Aib].G.L.[Aib].P.V.[Aib].[Aib].Q.Q.[OC[C@H](Cc1ccccc1)N[*:1]]}$$$$V2.0) | 320 | 5770 | 18
CC[C@H](C)[C@H](NC(=O)[C@H](C)NC(=O)[C@@H]1CCCN1C(=O)C(C)(C)NC(=O)[C@H](CC(C)C)NC(=O)[C@H](CCC(N)=O)NC(=O)[C@@](C)(CC)NC(C)=O)C(=O)NC(C)(C)C(=O)N1CCC[C@H]1C(=O)N[C@](C)(CC)C(=O)N[C@@H](CC(C)C)C(=O)NC(C)(C)C(=O)N1CCC[C@H]1C(=O)N[C@H](CO)CC(C)C (Ac-[dIva]QL[Aib]PAI[Aib]P[dIva]L[Aib]P[Leu(ol)]) |  | > 25000 | > 76
CC(=O)NC(C)(C)C(=O)N[C@@H](C)C(=O)N[C@@H](C)C(=O)N[C@@H](C)C(=O)NC(C)(C)C(=O)NC(C)(C)C(=O)N[C@@H](CCC(N)=O)C(=O)NC(C)(C)C(=O)N[C@H](C(=O)NC(C)(C)C(=O)NCC(=O)N[C@@H](CC(C)C)C(=O)NC(C)(C)C(=O)N1CCC[C@H]1C(=O)N[C@H](C(=O)NC(C)(C)C(=O)NC(C)(C)C(=O)N[C@@H](CCC(N)=O)C(=O)N[C@@H](CCC(N)=O)C(=O)N[C@H](CO)Cc1ccccc1)C(C)C)C(C)C (HELM PEPTIDE1{[ac].[Aib].A.A.A.[Aib].[Aib].Q.[Aib].V.[Aib].G.L.[Aib].P.V.[Aib].[Aib].Q.Q.[OC[C@H](Cc1ccccc1)N[*:1]]}$$$$V2.0) | 560 | 9280 | 17
CC[C@H](C)[C@H](NC(=O)[C@H](C)NC(=O)[C@@H]1CCCN1C(=O)C(C)(C)NC(=O)[C@H](CC(C)C)NC(=O)[C@H](CCC(N)=O)NC(=O)[C@@](C)(CC)NC(C)=O)C(=O)NC(C)(C)C(=O)N1CCC[C@H]1C(=O)NC(C)(C)C(=O)N[C@@H](CC(C)C)C(=O)NC(C)(C)C(=O)N1CCC[C@H]1C(=O)N[C@H](CO)CC(C)C (HELM PEPTIDE1{[ac].[CC[C@@](C)(N[*:1])C(=O)[*:2]].Q.L.[Aib].P.A.I.[Aib].P.[Aib].L.[Aib].P.[CC(C)C[C@@H](CO)N[*:1]]}$$$$V2.0) |  |  | > 78
CC[C@H](C)[C@H](NC(=O)[C@H](CO)NC(=O)[C@@H]1CCCN1C(=O)C(C)(C)NC(=O)[C@H](CC(C)C)NC(=O)[C@H](CC(N)=O)NC(=O)[C@@](C)(CC)NC(C)=O)C(=O)NC(C)(C)C(=O)N1CCC[C@H]1C(=O)N[C@](C)(CC)C(=O)N[C@@H](CC(C)C)C(=O)NC(C)(C)C(=O)N1CCC[C@H]1C(=O)N[C@H](CO)CC(C)C (Ac-[dIva]NL[Aib]PSI[Aib]P[dIva]L[Aib]P[Leu(ol)]) |  |  | > 48
CC[C@@](C)(NC(=O)[C@H](CC(C)C)NC(=O)C(C)(C)NC(=O)[C@@H]1CCCN1C(=O)C(C)(C)NC(=O)[C@@H](NC(=O)[C@H](C)NC(=O)[C@@H]1CCCN1C(=O)C(C)(C)NC(=O)[C@H](CC(C)C)NC(=O)[C@H](CCC(N)=O)NC(=O)C(C)(C)NC(C)=O)C(C)C)C(=O)N1CCC[C@H]1C(=O)N[C@H](CO)CC(C)C | 1320 | > 25000 | > 19
CCCCCCCC(=O)NC(C)(C)C(=O)NCC(=O)N[C@@H](CC(C)C)C(=O)NC(C)(C)C(=O)NCC(=O)NCC(=O)N[C@@H](CC(C)C)C(=O)NC(C)(C)C(=O)NCC(=O)N[C@@H](CC(C)C)C(=O)N[C@H](CO)CC(C)C (HELM PEPTIDE1{[CCCCCCCC(=O)[*:2]].[Aib].G.L.[Aib].G.G.L.[Aib].G.L.[CC(C)C[C@@H](CO)N[*:1]]}$$$$V2.0) |  |  | > 11
CC[C@H](C)[C@H](NC(=O)[C@H](C)NC(=O)[C@@H]1CCCN1C(=O)C(C)(C)NC(=O)[C@H](CC(C)C)NC(=O)[C@H](CCC(N)=O)NC(=O)C(C)(C)NC(C)=O)C(=O)NC(C)(C)C(=O)N1CCC[C@H]1C(=O)NC(C)(C)C(=O)N[C@@H](CC(C)C)C(=O)NC(C)(C)C(=O)N1CCC[C@H]1C(=O)N[C@H](CO)CC(C)C (HELM PEPTIDE1{[ac].[Aib].Q.L.[Aib].P.A.I.[Aib].P.[Aib].L.[Aib].P.[CC(C)C[C@@H](CO)N[*:1]]}$$$$V2.0) |  |  | > 86
CC[C@H](C)[C@H](NC(=O)[C@H](CO)NC(=O)[C@@H]1CCCN1C(=O)C(C)(C)NC(=O)[C@H](CC(C)C)NC(=O)[C@H](CCC(N)=O)NC(=O)C(C)(C)NC(C)=O)C(=O)NC(C)(C)C(=O)N1CCC[C@H]1C(=O)NC(C)(C)C(=O)N[C@@H](CC(C)C)C(=O)NC(C)(C)C(=O)N1CCC[C@H]1C(=O)N[C@H](CO)CC(C)C (HELM PEPTIDE1{[ac].[Aib].Q.L.[Aib].P.S.I.[Aib].P.[Aib].L.[Aib].P.[CC(C)C[C@@H](CO)N[*:1]]}$$$$V2.0) |  |  | > 14
CC[C@H](C)[C@H](NC(=O)[C@H](CO)NC(=O)[C@@H]1CCCN1C(=O)C(C)(C)NC(=O)[C@H](CC(C)C)NC(=O)[C@H](CC(N)=O)NC(=O)[C@@](C)(CC)NC(C)=O)C(=O)NC(C)(C)C(=O)N1CCC[C@H]1C(=O)NC(C)(C)C(=O)N[C@@H](CC(C)C)C(=O)NC(C)(C)C(=O)N1CCC[C@H]1C(=O)N[C@H](CO)CC(C)C (HELM PEPTIDE1{[ac].[CC[C@@](C)(N[*:1])C(=O)[*:2]].N.L.[Aib].P.S.I.[Aib].P.[Aib].L.[Aib].P.[CC(C)C[C@@H](CO)N[*:1]]}$$$$V2.0) |  |  | > 43
CCCCCCCC(=O)NC(C)(C)C(=O)NCC(=O)N[C@@H](CC(C)C)C(=O)NC(C)(C)C(=O)NCC(=O)NCC(=O)N[C@H](C(=O)NC(C)(C)C(=O)NCC(=O)N[C@H](C(=O)N[C@H](CO)CC(C)C)C(C)C)C(C)C |  |  | > 10
CC[C@@](C)(NC(C)=O)C(=O)N[C@@H](CC(N)=O)C(=O)N[C@@H](CC(C)C)C(=O)NC(C)(C)C(=O)N1CCC[C@H]1C(=O)N[C@@H](CO)C(=O)N[C@H](C(=O)NC(C)(C)C(=O)N1CCC[C@H]1C(=O)NC(C)(C)C(=O)N[C@@H](CC(C)C)C(=O)NC(C)(C)C(=O)N1CCC[C@H]1C(=O)N[C@H](CO)CC(C)C)C(C)C (HELM PEPTIDE1{[ac].[CC[C@@](C)(N[*:1])C(=O)[*:2]].N.L.[Aib].P.S.V.[Aib].P.[Aib].L.[Aib].P.[CC(C)C[C@@H](CO)N[*:1]]}$$$$V2.0) |  |  | > 40
CC[C@H](C)[C@H](NC(=O)[C@H](CC(C)C)NC(=O)[C@H](CCC(N)=O)NC(=O)[C@@](C)(CC)NC(C)=O)C(=O)NC(C)(C)C(=O)N1CCC[C@H]1C(=O)N[C@](C)(CC)C(=O)N[C@@H](CC(C)C)C(=O)NC(C)(C)C(=O)N1CCC[C@H]1C(=O)N[C@H](CO)CC(C)C (Ac-[dIva]QLI[Aib]P[dIva]L[Aib]P[Leu(ol)]) |  |  | > 250
CCCCCCCC(=O)NC(C)(C)C(=O)NCC(=O)N[C@@H](CC(C)C)C(=O)NC(C)(C)C(=O)NCC(=O)NCC(=O)N[C@H](C(=O)NC(C)(C)C(=O)NCC(=O)N[C@H](C(=O)N[C@H](CO)CC(C)C)[C@@H](C)CC)C(C)C |  |  | > 8
CC[C@H](C)[C@H](NC(=O)[C@H](C)NC(=O)[C@@H]1CCCN1C(=O)C(C)(C)NC(=O)[C@H](CC(C)C)NC(=O)[C@H](CC(N)=O)NC(=O)[C@@](C)(CC)NC(C)=O)C(=O)NC(C)(C)C(=O)N1CCC[C@H]1C(=O)N[C@](C)(CC)C(=O)N[C@@H](CC(C)C)C(=O)NC(C)(C)C(=O)N1CCC[C@H]1C(=O)N[C@H](CO)CC(C)C (Ac-[dIva]NL[Aib]PAI[Aib]P[dIva]L[Aib]P[Leu(ol)]) |  |  | > 40
